Laboratory results published in ChEMBL document CHEMBL3526002, “Tissue distribution and identification of radioactivity components at elimination phase after oral administration of [¹⁴C]CS-1036, an α-amylase inhibitor, to rats” (Drug Metab Dispos, 2013).

Tests used:
Set-up in all cases: dose 5 mg/kg, dosed compound name [14C]CS-1036, route oral
Conditions in all cases: in vivo
[1] = Drug uptake in albino F344/DuCrlCrlj rat trachea at 5 mg/kg, po after 24 hrs by liquid scintillation counting; format: ADME, organism-based
Aorta = test: Drug uptake in albino F344/DuCrlCrlj rat aorta assessed as ng equivalent of CS-1036 at 5 mg/kg, po after 8 hrs by liquid scintillation counting; format: ADME, organism-based
Harderian gland [2] = test: Drug uptake in albino F344/DuCrlCrlj rat harderian gland at 5 mg/kg, po after 24 hrs by liquid scintillation counting; format: ADME, organism-based
Cerebrum [3] = test: Drug uptake in albino F344/DuCrlCrlj rat cerebrum assessed as ng equivalent of CS-1036 at 5 mg/kg, po after 8 hrs by liquid scintillation counting; format: ADME, organism-based
Method in brief: (§1)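 Single oral [14C]CS-1036 at 5 mg/kg was given to male rats (159–167 g; n = 3). Cerebrum was collected after aortic bleeding at 1, 4, 8, 24, 72, 168 or 336 h, weighed, and homogenized in 2 volumes of saline. A 0.5 ml aliquot was solubilized in Soluene-350 and counted by LSC with external-standard correction. Results are in ng equivalent/g tissue from specific activity and sample weight.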

Zone of skin [4] = test: Drug uptake in albino F344/DuCrlCrlj rat skin assessed as ng equivalent of CS-1036 at 5 mg/kg, po after 4 hrs by liquid scintillation counting; format: ADME, organism-based
[5] = Drug uptake in albino F344/DuCrlCrlj rat brown fat assessed as ng equivalent of CS-1036 at 5 mg/kg, po after 1 hr by liquid scintillation counting; format: ADME, organism-based, Brown adipose tissue
Spleen [6] = test: Drug uptake in albino F344/DuCrlCrlj rat spleen assessed as ng equivalent of CS-1036 at 5 mg/kg, po after 1 hr by liquid scintillation counting; format: ADME, organism-based
Heart [7] = test: Drug uptake in albino F344/DuCrlCrlj rat heart at 5 mg/kg, po after 1 hr by liquid scintillation counting; format: ADME, organism-based
Large intestine [8] = test: Drug uptake in albino F344/DuCrlCrlj rat large intestine at 5 mg/kg, po after 8 hrs by liquid scintillation counting; format: ADME, organism-based
Zone of skin [9] = test: Drug uptake in albino F344/DuCrlCrlj rat skin at 5 mg/kg, po after 8 hrs by liquid scintillation counting; format: ADME, organism-based
Stomach [10] = test: Drug uptake in albino F344/DuCrlCrlj rat stomach assessed as ng equivalent of CS-1036 at 5 mg/kg, po after 4 hrs by liquid scintillation counting; format: ADME, organism-based
[11] = Drug uptake in albino F344/DuCrlCrlj rat brown fat at 5 mg/kg, po after 8 hrs by liquid scintillation counting; format: ADME, organism-based, Brown adipose tissue
Zone of skin [12] = test: Drug uptake in albino F344/DuCrlCrlj rat skin assessed as ng equivalent of CS-1036 at 5 mg/kg, po after 8 hrs by liquid scintillation counting; format: ADME, organism-based
Thymus = test: Drug uptake in albino F344/DuCrlCrlj rat thymus at 5 mg/kg, po after 24 hrs by liquid scintillation counting; format: ADME, organism-based
[13] = Drug uptake in albino F344/DuCrlCrlj rat epididymis at 5 mg/kg, po after 168 hrs by liquid scintillation counting; format: ADME, organism-based
Stomach [14] = test: Drug uptake in albino F344/DuCrlCrlj rat stomach assessed as ng equivalent of CS-1036 at 5 mg/kg, po after 168 hrs by liquid scintillation counting; format: ADME, organism-based
Large intestine [15] = test: Drug uptake in albino F344/DuCrlCrlj rat large intestine at 5 mg/kg, po after 1 hr by liquid scintillation counting; format: ADME, organism-based
Heart [16] = test: Drug uptake in albino F344/DuCrlCrlj rat heart at 5 mg/kg, po after 24 hrs by liquid scintillation counting; format: ADME, organism-based
Small intestine = test: Drug uptake in albino F344/DuCrlCrlj rat small intestine at 5 mg/kg, po after 168 hrs by liquid scintillation counting; format: ADME, organism-based
Harderian gland [17] = test: Drug uptake in albino F344/DuCrlCrlj rat harderian gland assessed as ng equivalent of CS-1036 at 5 mg/kg, po after 72 hrs by liquid scintillation counting; format: ADME, organism-based
Large intestine [18] = test: Drug uptake in albino F344/DuCrlCrlj rat large intestine assessed as ng equivalent of CS-1036 at 5 mg/kg, po after 168 hrs by liquid scintillation counting; format: ADME, organism-based
Lung = test: Drug uptake in albino F344/DuCrlCrlj rat lung assessed as ng equivalent of CS-1036 at 5 mg/kg, po after 8 hrs by liquid scintillation counting; format: ADME, organism-based
Spleen [19] = test: Drug uptake in albino F344/DuCrlCrlj rat spleen at 5 mg/kg, po after 24 hrs by liquid scintillation counting; format: ADME, organism-based
Cerebrum [20] = test: Drug uptake in albino F344/DuCrlCrlj rat cerebrum at 5 mg/kg, po after 168 hrs by liquid scintillation counting; format: ADME, organism-based; method in brief: as §1
Cerebellum = test: Drug uptake in albino F344/DuCrlCrlj rat cerebellum assessed as ng equivalent of CS-1036 at 5 mg/kg, po after 72 hrs by liquid scintillation counting; format: ADME, organism-based
Cerebrum [21] = test: Drug uptake in albino F344/DuCrlCrlj rat cerebrum assessed as ng equivalent of CS-1036 at 5 mg/kg, po after 1 hr by liquid scintillation counting; format: ADME, organism-based; method in brief: as §1
Large intestine [22] = test: Drug uptake in albino F344/DuCrlCrlj rat large intestine at 5 mg/kg, po after 72 hrs by liquid scintillation counting; format: ADME, organism-based
[23] = Drug uptake in albino F344/DuCrlCrlj rat mandibular gland assessed as ng equivalent of CS-1036 at 5 mg/kg, po after 24 hrs by liquid scintillation counting; format: ADME, organism-based
Pancreas [24] = test: Drug uptake in albino F344/DuCrlCrlj rat pancreas assessed as ng equivalent of CS-1036 at 5 mg/kg, po after 336 hrs by liquid scintillation counting; format: ADME, organism-based
[25] = Drug uptake in albino F344/DuCrlCrlj rat epididymis assessed as ng equivalent of CS-1036 at 5 mg/kg, po after 72 hrs by liquid scintillation counting; format: ADME, organism-based
Pancreas [26] = test: Drug uptake in albino F344/DuCrlCrlj rat pancreas at 5 mg/kg, po after 168 hrs by liquid scintillation counting; format: ADME, organism-based
Zone of skin [27] = test: Drug uptake in albino F344/DuCrlCrlj rat skin at 5 mg/kg, po after 72 hrs by liquid scintillation counting; format: ADME, organism-based
Pancreas [28] = test: Drug uptake in albino F344/DuCrlCrlj rat pancreas assessed as ng equivalent of CS-1036 at 5 mg/kg, po after 72 hrs by liquid scintillation counting; format: ADME, organism-based
Stomach [29] = test: Drug uptake in albino F344/DuCrlCrlj rat stomach at 5 mg/kg, po after 4 hrs by liquid scintillation counting; format: ADME, organism-based
Liver = test: Drug uptake in albino F344/DuCrlCrlj rat liver at 5 mg/kg, po after 8 hrs by liquid scintillation counting; format: ADME, organism-based
Blood = test: Drug uptake in albino F344/DuCrlCrlj rat blood at 5 mg/kg, po after 8 hrs by liquid scintillation counting; format: ADME, organism-based
Method in brief: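 Male rats (159–167 g; n = 3) received a single oral dose of [14C]CS-1036 at 5 mg/kg. Blood was drawn from the abdominal aorta at 1, 4, 8, 24, 72, 168 and 336 h. Radioactivity was counted by LSC with external-standard efficiency correction. Results are expressed as ng equivalent/ml from the specific activity and sample volume; mean + S.D.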

Radiolabel recovery [1]: 43.2 ngequiv/g
Radiolabel recovery (Aorta): 42.1 ngequiv/g
Radiolabel recovery (Harderian gland [2]): 290 ngequiv/g
Radiolabel recovery (Cerebrum [3]): 1.44 ngequiv/g
Radiolabel recovery (Zone of skin [4]): 9.6 ngequiv/g
Radiolabel recovery [5]: 4.1 ngequiv/g
Radiolabel recovery (Spleen [6]): 57.2 ngequiv/g
Radiolabel recovery (Heart [7]): 27.9 ngequiv/g
Radiolabel recovery (Large intestine [8]): 7770 ngequiv/g
Radiolabel recovery (Zone of skin [9]): 60.3 ngequiv/g
Radiolabel recovery (Stomach [10]): 41 ngequiv/g
Radiolabel recovery [11]: 28.9 ngequiv/g
Radiolabel recovery (Zone of skin [12]): 71.6 ngequiv/g
Radiolabel recovery (Thymus): 53.3 ngequiv/g
Radiolabel recovery [13]: 18.5 ngequiv/g
Radiolabel recovery (Stomach [14]): 11.2 ngequiv/g
Radiolabel recovery (Large intestine [15]): 1070 ngequiv/g
Radiolabel recovery (Heart [16]): 41.7 ngequiv/g
Radiolabel recovery (Small intestine): 13 ngequiv/g
Radiolabel recovery (Harderian gland [17]): 67 ngequiv/g
Radiolabel recovery (Large intestine [18]): 19 ngequiv/g
Radiolabel recovery (Lung): 72.1 ngequiv/g
Radiolabel recovery (Spleen [19]): 82.4 ngequiv/g
Radiolabel recovery (Cerebrum [20]): 6.2 ngequiv/g
Radiolabel recovery (Cerebellum): 6.4 ngequiv/g
Radiolabel recovery (Cerebrum [21]): 0.23 ngequiv/g
Radiolabel recovery (Large intestine [22]): 65.1 ngequiv/g
Radiolabel recovery [23]: 9 ngequiv/g
Radiolabel recovery (Pancreas [24]): 11.2 ngequiv/g
Radiolabel recovery [25]: 8.3 ngequiv/g
Radiolabel recovery (Pancreas [26]): 79.2 ngequiv/g
Radiolabel recovery (Zone of skin [27]): 91.5 ngequiv/g
Radiolabel recovery (Pancreas [28]): 82 ngequiv/g
Radiolabel recovery (Stomach [29]): 129 ngequiv/g
Radiolabel recovery (Liver): 193 ngequiv/g
Radiolabel recovery (Blood): 22.1 ngequiv/ml
SMILES: C[C@H]1O[C@@H](O[C@H]2[C@H](O)[C@@H](O)[C@@H](O[14C@H]3[14C@H](O)[14CH2]N[14C@@H]3[14CH2]O)O[C@@H]2CO)[C@H](O)[C@@H](O)[C@@H]1O
